Results on 23 compounds are retold here after ChEMBL document CHEMBL1153104, “Synthesis and structural optimization of multiple H-bonding region of diarylalkyl (thio)amides as novel TRPV1 antagonists” (Bioorg Med Chem, 2009).

The target in this assay is Transient receptor potential cation channel subfamily V member 1 (Rattus norvegicus, UniProt O35433). The experiment in a line: Antagonist activity at TRPV1 in Sprague-Dawley rat DRG neurons assessed as inhibition of capsaicin-induced [45]Ca2+ uptake. It is filed as functional. The method in brief: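 Neonatal rat DRG neurons from all spinal levels were dissociated with collagenase/trypsin, then grown 3 days on poly-D-ornithine (1500–1700 neurons/well) in DME/F12 with 10% horse serum and C6-conditioned medium, with cytosine arabinoside for the first 2 days. Cells were exposed to ⁴⁵Ca²⁺, 0.5 capsaicin and compound for 10 min at room temperature, lysed in 0.3% SDS, and scintillation-counted. IC50 = 50% reduction of capsaicin response.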
Chain of Transient receptor potential cation channel subfamily V member 1 (O35433 whole entry): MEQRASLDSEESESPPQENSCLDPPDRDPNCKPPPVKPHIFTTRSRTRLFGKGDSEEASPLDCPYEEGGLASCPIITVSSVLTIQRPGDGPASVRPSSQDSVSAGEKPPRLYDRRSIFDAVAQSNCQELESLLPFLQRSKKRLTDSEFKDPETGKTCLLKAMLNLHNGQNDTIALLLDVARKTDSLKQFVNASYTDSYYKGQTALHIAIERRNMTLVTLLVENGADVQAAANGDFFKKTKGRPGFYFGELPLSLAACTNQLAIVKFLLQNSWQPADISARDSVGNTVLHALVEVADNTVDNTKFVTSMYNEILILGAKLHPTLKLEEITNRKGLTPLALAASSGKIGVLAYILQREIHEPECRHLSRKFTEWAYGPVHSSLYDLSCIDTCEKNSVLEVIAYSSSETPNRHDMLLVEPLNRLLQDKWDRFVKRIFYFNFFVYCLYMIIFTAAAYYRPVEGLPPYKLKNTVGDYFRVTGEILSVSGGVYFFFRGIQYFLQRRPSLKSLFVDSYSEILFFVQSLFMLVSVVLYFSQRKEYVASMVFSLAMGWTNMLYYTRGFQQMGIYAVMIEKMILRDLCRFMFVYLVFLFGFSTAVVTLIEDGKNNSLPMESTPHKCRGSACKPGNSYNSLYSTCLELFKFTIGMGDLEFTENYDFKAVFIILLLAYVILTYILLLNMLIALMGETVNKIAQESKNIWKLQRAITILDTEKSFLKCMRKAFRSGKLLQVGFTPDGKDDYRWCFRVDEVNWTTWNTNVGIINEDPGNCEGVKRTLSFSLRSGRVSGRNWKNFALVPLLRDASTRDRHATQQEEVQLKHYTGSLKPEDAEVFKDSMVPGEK

As a reminder, the IC50 is the concentration that gives 50% inhibition. `C=Cc1cc(CNC(=S)CCc2ccc(C(C)(C)C)cc2)ccc1NS(C)(=O)=O`: the IC50 came to 0.061 µM.
For `CC(C)(C)c1ccc(CCC(=S)NCc2ccc(NS(C)(=O)=O)c(I)c2)cc1`, the IC50 was 0.3 µM.
As for `CC(C)(C)c1ccc(CCC(=S)NCc2ccc(NS(C)(=O)=O)cc2C(F)(F)F)cc1`, the IC50 amounted to 2.4 µM.
Then `COC(=O)c1cc(CNC(=S)CCc2ccc(C(C)(C)C)cc2)ccc1NS(C)(=O)=O`, with 3.7 µM.
Then `CCc1cc(CNC(=S)CCc2ccc(C(C)(C)C)cc2)ccc1NS(C)(=O)=O`, with 0.24 µM; and `C=Cc1cc(CNC(=S)CCc2ccc(C(C)(C)C)cc2)cc(F)c1NS(C)(=O)=O`, with 0.032 µM; and `Cc1cc(CNC(=S)CCc2ccc(C(C)(C)C)cc2)ccc1NS(C)(=O)=O`, with 0.06 µM.
Consider `CC(C)(C)c1ccc(CCC(=S)NCc2ccc(NS(C)(=O)=O)c([N+](=O)[O-])c2)cc1`, for which the IC50 came to 0.072 µM.
As to `Cc1cc(CNC(=O)CCc2ccc(C(C)(C)C)cc2)cc(C)c1NS(C)(=O)=O`, the IC50 came out at 0.62 µM.
Then `CC(C)(C)c1ccc(CCC(=O)NCc2cc(F)c(NS(C)(=O)=O)c(C3CC3)c2)cc1`, with 0.36 µM.
Then `CC(C)(C)c1ccc(CCC(=S)NCc2cc(F)c(NS(C)(=O)=O)c(C#N)c2)cc1`, with 0.028 µM.
Turning to `CC(C)(C)c1ccc(CCC(=S)NCc2ccc(NS(C)(=O)=O)cc2Cl)cc1`, the IC50 was 3.5 µM.
As for `C#Cc1cc(CNC(=S)CCc2ccc(C(C)(C)C)cc2)cc(F)c1NS(C)(=O)=O`, the figure is 0.075 µM; as for `Cc1cc(CNC(=O)CCc2ccc(C(C)(C)C)cc2)cc(Cl)c1NS(C)(=O)=O`, 0.1 µM.
As for `CC(C)(C)c1ccc(CCC(=S)NCc2ccc(NS(C)(=O)=O)c(F)c2)cc1`, the figure is 0.04 µM; as for `Cc1cc(CNC(=S)CCc2ccc(C(C)(C)C)cc2)cc(C)c1NS(C)(=O)=O`, 2.9 µM.
Turning to `CC(C)(C)c1ccc(CCC(=S)NCc2cc(F)c(NS(C)(=O)=O)c(C3CC3)c2)cc1`, the IC50 was determined as 0.27 µM.
Then `CC(C)(C)c1ccc(CCC(=S)NCc2ccc(NS(C)(=O)=O)c(C(F)(F)F)c2)cc1`, with 0.94 µM; and `CC(C)(C)c1ccc(CCC(=S)NCc2ccc(NS(C)(=O)=O)c(C(=O)O)c2)cc1`, with 22.6 µM.
As for `Cc1cc(CNC(=S)CCc2ccc(C(C)(C)C)cc2)cc(Cl)c1NS(C)(=O)=O`, the figure is 0.08 µM; as for `CC(C)(C)c1ccc(CCC(=S)NCc2ccc(NS(C)(=O)=O)c(Cl)c2)cc1`, 0.096 µM; as for `CC(=O)c1cc(CNC(=S)CCc2ccc(C(C)(C)C)cc2)ccc1NS(C)(=O)=O`, 1 µM.
Then `CC(C)(C)c1ccc(CCC(=S)NCc2ccc(NS(C)(=O)=O)c(C#N)c2)cc1`, with 0.055 µM.
